In ChEMBL document CHEMBL3525967, “In vitro glucuronidation of the antibacterial triclocarban and its oxidative metabolites” (Drug Metab Dispos, 2012):

Tests used:
Liver microsome [1] = experiment: Drug metabolism in Sprague-Dawley rat liver microsomes assessed as glucuronidation incubated for 5 mins prior to UDPGA addition measured after 5 to 30 mins by LC-UV analysis; type: ADME
Outline: (§1)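 Microsomes or Sf-9 Supersomes (5 µg protein in 200 µL 100 mM potassium phosphate pH 7.4) pre-treated with alamethicin on ice 15 min; substrate 10 µM final (2% DMSO), MgCl2 and saccharolactone 10 mM each; 5 min preincubation at 37 °C, then UDPGA to start. Samples taken at 5, 10, 15, 30 min (or 2, 5, 10, 15 min) into ACN with internal standard; LC-UV-ESI-MS/MS.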

[2] = Drug metabolism in cynomolgus monkey liver microsomes assessed as glucuronidation incubated for 5 mins prior to UDPGA addition measured after 5 to 30 mins by LC-UV analysis; type: ADME, Macaca fascicularis; outline: as §1
[3] = target: T1, UDP-glucuronosyltransferase 1A4 (Homo sapiens, UniProt P22310); experiment: Drug metabolism assessed as human UGT1A4-mediated glucuronidation expressed in baculovirus infected insect sf9 cells incubated for 5 mins prior to UDPGA addition measured after 5 to 30 mins by LC-UV analysis; type: ADME; outline: as §1
T1 sequence (P22310 whole entry): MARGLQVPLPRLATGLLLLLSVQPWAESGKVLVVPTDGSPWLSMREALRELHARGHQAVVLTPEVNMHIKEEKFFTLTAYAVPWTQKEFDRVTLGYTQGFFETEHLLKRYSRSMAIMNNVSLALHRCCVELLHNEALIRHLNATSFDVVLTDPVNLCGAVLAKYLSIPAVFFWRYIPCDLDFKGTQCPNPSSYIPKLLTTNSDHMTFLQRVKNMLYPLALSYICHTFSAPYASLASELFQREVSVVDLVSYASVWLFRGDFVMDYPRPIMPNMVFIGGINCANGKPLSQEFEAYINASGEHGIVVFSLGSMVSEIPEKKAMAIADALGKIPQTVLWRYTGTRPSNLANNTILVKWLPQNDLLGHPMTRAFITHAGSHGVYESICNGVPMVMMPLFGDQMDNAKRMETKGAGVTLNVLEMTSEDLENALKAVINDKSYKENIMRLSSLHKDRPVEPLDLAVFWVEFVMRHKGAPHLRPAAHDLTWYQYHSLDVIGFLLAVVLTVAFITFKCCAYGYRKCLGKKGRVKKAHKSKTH

[4] = target: T2, UDP-glucuronosyltransferase 1A7 (Homo sapiens, UniProt Q9HAW7); experiment: Drug metabolism assessed as human UGT1A7-mediated glucuronidation expressed in baculovirus infected insect sf9 cells incubated for 5 mins prior to UDPGA addition measured after 5 to 30 mins by LC-UV analysis; type: ADME; outline: as §1
T2 sequence (Q9HAW7 whole entry): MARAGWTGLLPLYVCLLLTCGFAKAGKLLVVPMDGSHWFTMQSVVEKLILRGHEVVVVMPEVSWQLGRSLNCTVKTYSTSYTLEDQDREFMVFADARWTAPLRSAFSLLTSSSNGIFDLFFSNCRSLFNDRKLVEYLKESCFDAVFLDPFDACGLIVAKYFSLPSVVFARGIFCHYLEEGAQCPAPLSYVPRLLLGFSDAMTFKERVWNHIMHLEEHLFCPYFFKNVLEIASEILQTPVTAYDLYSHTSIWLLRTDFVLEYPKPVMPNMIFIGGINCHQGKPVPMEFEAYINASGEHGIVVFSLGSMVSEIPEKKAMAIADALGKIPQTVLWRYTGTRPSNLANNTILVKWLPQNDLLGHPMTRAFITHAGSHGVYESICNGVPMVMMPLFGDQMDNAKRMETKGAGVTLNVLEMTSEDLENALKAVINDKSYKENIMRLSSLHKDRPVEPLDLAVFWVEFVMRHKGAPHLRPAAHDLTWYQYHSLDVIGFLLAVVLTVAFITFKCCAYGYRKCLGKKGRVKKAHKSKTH

[5] = target: T3, UDP-glucuronosyltransferase 2B4 (Homo sapiens, UniProt P06133); experiment: Drug metabolism assessed as human UGT2B4-mediated glucuronidation expressed in baculovirus infected insect sf9 cells incubated for 5 mins prior to UDPGA addition measured after 5 to 30 mins by LC-UV analysis; type: ADME; outline: as §1
T3 sequence (P06133 whole entry): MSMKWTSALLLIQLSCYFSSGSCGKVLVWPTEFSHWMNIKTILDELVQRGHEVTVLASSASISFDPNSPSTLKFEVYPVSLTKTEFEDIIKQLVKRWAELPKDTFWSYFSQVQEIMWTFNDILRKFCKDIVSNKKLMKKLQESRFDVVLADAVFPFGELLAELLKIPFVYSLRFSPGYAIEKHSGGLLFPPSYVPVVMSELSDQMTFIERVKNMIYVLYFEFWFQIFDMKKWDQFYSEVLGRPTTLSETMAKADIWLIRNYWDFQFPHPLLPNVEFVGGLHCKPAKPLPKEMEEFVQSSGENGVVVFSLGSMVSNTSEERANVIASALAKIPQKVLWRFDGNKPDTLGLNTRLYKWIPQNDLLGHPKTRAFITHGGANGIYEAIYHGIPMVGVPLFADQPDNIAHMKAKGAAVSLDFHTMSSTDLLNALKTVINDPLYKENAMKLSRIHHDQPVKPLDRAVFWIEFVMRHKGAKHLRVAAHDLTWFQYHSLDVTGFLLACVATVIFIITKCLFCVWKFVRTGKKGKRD

[6] = target: T4, UDP-glucuronosyltransferase 2B15 (Homo sapiens, UniProt P54855); experiment: Drug metabolism assessed as human UGT2B15-mediated glucuronidation expressed in baculovirus infected insect sf9 cells incubated for 5 mins prior to UDPGA addition measured after 5 to 30 mins by LC-UV analysis; type: ADME; outline: as §1
T4 sequence (P54855 whole entry): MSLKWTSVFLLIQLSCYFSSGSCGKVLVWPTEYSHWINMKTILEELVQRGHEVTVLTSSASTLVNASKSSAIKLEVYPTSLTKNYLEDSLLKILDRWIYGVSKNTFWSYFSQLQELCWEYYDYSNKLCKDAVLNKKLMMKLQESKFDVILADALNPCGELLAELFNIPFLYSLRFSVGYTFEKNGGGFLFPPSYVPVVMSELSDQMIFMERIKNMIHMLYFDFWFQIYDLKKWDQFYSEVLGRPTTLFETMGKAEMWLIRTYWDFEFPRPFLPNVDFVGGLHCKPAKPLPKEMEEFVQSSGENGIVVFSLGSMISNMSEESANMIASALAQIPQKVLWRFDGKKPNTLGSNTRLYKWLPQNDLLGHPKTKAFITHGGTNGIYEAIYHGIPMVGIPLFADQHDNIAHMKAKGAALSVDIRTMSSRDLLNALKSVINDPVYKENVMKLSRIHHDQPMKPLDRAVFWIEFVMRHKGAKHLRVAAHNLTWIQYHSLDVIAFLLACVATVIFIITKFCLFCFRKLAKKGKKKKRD

Liver microsome [7] = experiment: Intrinsic clearance in human liver microsomes after 30 mins by LC-ESI-MS analysis; type: ADME; conditions: 0.5 h
Outline: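 2'-OH-TCC at 0.2, 0.5, 1, 2, 3, 5, 10 and 50 µM incubated with liver microsomes (alamethicin, MgCl2, saccharolactone, UDPGA; 37 °C), sampled at 5, 10, 15 and 30 min. Samples ≥5 µM diluted 1:9 in ACN; LC-ESI-MS. KM and vmax fitted from rate vs concentration; intrinsic clearance derived from these; mean and SD of three.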

| Drug metabolism (Liver microsome [1]) | Drug metabolism [2] | Drug metabolism [3] | Drug metabolism [4] | Drug metabolism [5] | Drug metabolism [6] | CLH (Liver microsome [7]) | SMILES |
| --- | --- | --- | --- | --- | --- | --- | --- |
| 8700 pmol/min/mg | 9500 pmol/min/mg | metabolite_not_detected | 1700 pmol/min/mg | metabolite_not_detected | metabolite_not_detected | – | O=C(Nc1ccc(Cl)c(O)c1)Nc1ccc(Cl)c(Cl)c1 |
| 2600 pmol/min/mg | 22800 pmol/min/mg | metabolite_not_detected | 870 pmol/min/mg | metabolite_not_detected | metabolite_not_detected | 1740 µL/min/mg | O=C(Nc1ccc(Cl)c(Cl)c1)Nc1ccc(Cl)cc1O |
| 5500 pmol/min/mg | 16300 pmol/min/mg | metabolite_not_detected | 1100 pmol/min/mg | metabolite_not_detected | metabolite_not_detected | – | O=C(Nc1ccc(Cl)cc1)Nc1cc(Cl)c(Cl)cc1O |
